Screening data (PubChem)
NPY1 pot ag: NPY-Y1 receptor potentiators or agonists, primary screen, cell-based; Neuropeptide Y receptor type 1 (Homo sapiens), P25929; NPY-Y1 expressing cells, potentiator/agonist activation; activation, % at 3.6 µM; 0.37% of 220,000 active; AID 1304, 2008; in the data active means activation above about 33%, passing the limit was not always enough;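 further: cells stimulated with NPY at EC10 then isoproterenol at EC100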
NPY-Y2 antag: NPY-Y2 receptor antagonists, primary screen, cell-based; Neuropeptide Y receptor type 2 (Homo sapiens), P49146; NPY-Y2 expressing cells, antagonist mode; inhibition, % at 2.7 µM; 0.99% of 140,000 active; AID 793, 2007; in the data active means inhibition above about 17%
Target sequence (P49146 whole entry, looked up): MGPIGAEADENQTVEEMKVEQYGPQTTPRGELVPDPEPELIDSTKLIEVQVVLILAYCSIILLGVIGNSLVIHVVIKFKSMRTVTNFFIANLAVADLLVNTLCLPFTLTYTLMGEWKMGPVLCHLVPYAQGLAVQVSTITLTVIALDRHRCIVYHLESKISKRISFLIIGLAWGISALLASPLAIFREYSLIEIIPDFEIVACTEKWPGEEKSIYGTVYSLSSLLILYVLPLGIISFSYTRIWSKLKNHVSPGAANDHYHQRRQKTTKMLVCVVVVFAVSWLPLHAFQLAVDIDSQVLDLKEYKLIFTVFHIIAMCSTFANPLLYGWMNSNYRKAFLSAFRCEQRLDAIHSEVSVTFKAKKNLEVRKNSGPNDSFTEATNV
S1P4 antagonist: S1P4 receptor antagonists, primary screen, cell-based; Sphingosine 1-phosphate receptor 4 (Homo sapiens), O95977; S1P4-expressing cells, antagonist mode, reporter read-out; inhibition, % at 4.98 µM; 0.26% of 220,000 active; AID 1510, 2009; in the data active means inhibition above about 29%
S1P4 ag: S1P4 receptor agonists, primary screen, cell-based; activation, % at 4.98 µM; Sphingosine 1-phosphate receptor 4 (Homo sapiens), O95977; 0.35% of 220,000 active; S1P4-expressing cell line, agonist reporter assay; in the data active means activation above about 11%
NPY2 pot ag: NPY-Y2 potentiators or agonists, primary screen, cell-based. Neuropeptide Y receptor type 2 (Homo sapiens), P49146. cells expressing NPY-Y2, potentiator/agonist read-out. activation, % at 3.6 µM. 0.45% of 220,000 active; in the data active means activation above about 27%;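 further: cells stimulated with NPY near EC25 plus isoproterenol at EC100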
NPY Y1 blocker: NPY-Y1 receptor antagonists, primary screen, cell-based. inhibition, % at 3.6 µM. 1% of 200,000 active. HEK293-CNG Y1 cells, membrane potential fluorescence; NPY at EC95, then isoproterenol. Neuropeptide Y receptor type 1 (Homo sapiens), P25929. AID 1040, 2008;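 active means inhibition above the campaign mean inhibition of all tested compounds plus 3 SD, cut at about 20% in these data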
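Test system – HEK293 Y1/CNG channel cell line · Also added – NPY agonist 25 nM, then isoproterenol 1 µM plus Ro 20-1724 25 µM · Compound dosing – one concentration, 3.6 µM, in 0.4% DMSO · Schedule – compound incubation 1 h at room temperature, readout 45 min post-stimulation · Technique – fluorescence, membrane potential probe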
Each line names hits and unclear results; the compound was inactive in the other large screens. In the library only some 2.4% were active in any assay of this set; here they are far more common.

CN(C)c1nccc(N(Cc2ccccc2)Cc2ccccc2)c1C#N	NPY-Y2 antag 21.7, NPY Y1 blocker 65.7
OCCNCCSc1nc(C2CCCCC2)n(-c2ccccc2Cl)n1	none (no result: NPY-Y2 antag, NPY Y1 blocker)
CCOc1ccccc1N(C(=O)c1snc(C(N)=O)c1N)C(C(=O)NC1CCCC1)c1ccco1 (configuration not stated)	NPY-Y2 antag 19.5, NPY Y1 blocker 26.4
CCCCOn1c(C)c(C(=O)OCC)c2c3nonc3ccc21	NPY-Y2 antag 23.4, NPY Y1 blocker 67.2
COc1cc(/C=N/N2C(=O)c3ccccc3NC2(C)c2cccc([N+](=O)[O-])c2)cc(Br)c1O (configuration not stated)	NPY-Y2 antag 17.2
O=C(NCCC1=CCCCC1)C(=O)NCC1OCCCN1S(=O)(=O)c1ccc(F)cc1 (configuration not stated)	none (no result: NPY-Y2 antag)
Cc1ccc2c(c1)c1c(n2CC(O)CNC(C)(C)C)CCCC1 (configuration not stated)	NPY2 pot ag 41.4
CCOC(=O)C1=C(C)NC(=O)NC1c1cc(Br)c(O)c(OC)c1 (configuration not stated)	none
Cc1cccc2cc(-c3ccccc3)c(-c3ccccc3)c[n+]12	none
CC(/C=N/n1c(-c2ccc(Cl)cc2)n[nH]c1=S)=C\c1ccco1	none
COc1ccc(O)c(C(=O)c2coc(=N)c(C(=O)Nc3ccc(SC(F)F)cc3)c2)c1	none (no result: NPY-Y2 antag)
COc1ccc(-c2nc(C#N)c(N3CCN(c4ccccc4)CC3)o2)cc1	none
CN(Cc1ccccc1)Cc1nc2c(c(=O)n(C)c(=O)n2C)n1CCc1ccccc1	NPY-Y2 antag 23.1, NPY Y1 blocker 22.5
CCOc1ccc(CN2CCN(C3CCSCC3)CC2CCO)cc1 (configuration not stated)	none (no result: NPY-Y2 antag)
COC(=O)c1ccccc1NC(=O)CN1CCN(C23CC4CC(CC(C4)C2)C3)CC1	NPY-Y2 antag 63.8, NPY Y1 blocker 96.0
N#CCCS(=O)(=O)c1nnnn1-c1ccccc1	S1P4 antagonist 38.4
Clc1ccc(CN2C3=NCCCN3c3ccccc32)cc1Cl	NPY Y1 blocker 21.2 (no result: NPY-Y2 antag)
c1ccc2c(c1)OCC(c1nnc3sc(-c4ccc5c(c4)OCO5)nn13)O2 (configuration not stated)	none
CCn1c(SCC(=O)Nc2cccc(C)n2)nc2c1c(=O)n(C)c(=O)n2C	none (no result: NPY-Y2 antag)
O=C(OCC(=O)N1CCc2ccccc2C1)c1cc(=O)[nH]c2ccccc12	none (no result: NPY-Y2 antag, NPY Y1 blocker)
Cc1[nH]nc2c1C(c1ccc(F)cc1)C(C#N)=C(N)O2 (configuration not stated)	none
COC(=O)C(C)N(C(=O)c1ccc(Cl)cc1)c1c(C)cccc1C (configuration not stated)	none
Cc1ccc(-c2nn(-c3cc(N4CCNCC4)ccc3[N+](=O)[O-])c(=O)c3ccccc23)cc1	none (no result: NPY-Y2 antag)
Cc1ccc(S(=O)(=O)N2CCCCC2)cc1NC(=O)c1ccccn1	none (no result: NPY-Y2 antag, NPY Y1 blocker)
CSc1sc(-c2n[nH]c(=S)n2C)c2c1C=CCC2	none (no result: NPY-Y2 antag, NPY Y1 blocker)
CN1CCN(CCCNC(=O)c2ccc(/C=C3/Sc4ccccc4N(Cc4cccc(Cl)c4)C3=O)cc2)CC1	none (no result: NPY-Y2 antag)
Cc1cc(C(=O)CN2CCCC2)c(C)n1-c1ccc(Cl)cc1	NPY Y1 blocker 20.9 (no result: NPY-Y2 antag)
O=C(O)COCC(=O)Nc1ccc(-n2cnnn2)cc1	none (no result: NPY-Y2 antag)
CC1CCN(c2ccccc2NC(=O)c2ccc(C#N)cc2F)CC1	none (no result: NPY-Y2 antag)
CSc1ccc(S(=O)(=O)Nc2ccc(OCC(=O)N3CCOCC3)cc2)cc1	none (no result: NPY-Y2 antag)
CCN(CC)CC(=O)Nc1c(C#N)cnn1-c1ccccc1	none (no result: NPY-Y2 antag, NPY Y1 blocker)
O=C(CCc1cnccn1)NC1CCCc2c1cnn2-c1ccc(F)cc1F (configuration not stated)	none (no result: NPY-Y2 antag)
COc1ccc(CNCC(O)COc2cccc3c2OC(C)(C)C3)cc1 (configuration not stated)	NPY1 pot ag 106.2, NPY2 pot ag 95.1 (no result: NPY-Y2 antag)
CCCCc1nc2ccccc2c(NC(=O)CNC(C)(C)C)c1CCC	none
Cc1ccccc1Nc1c(-c2cccnc2)nc2cccc(C)n12	NPY1 pot ag 38.8, NPY2 pot ag 28.8 (no result: NPY-Y2 antag)
CC1(C)CC(C(CCN(Cc2ccccc2)C(=O)c2ccco2)c2ccc(F)cc2)CCO1 (configuration not stated)	NPY-Y2 antag 33.3, NPY Y1 blocker 28.8
O=C(COC(=O)/C=C/c1ccccc1)Nc1ccccc1Br	none
CC1(C)CC(N(Cc2ccc(F)cc2)C(=O)c2ccc(F)cc2)CCO1 (configuration not stated)	none (no result: NPY-Y2 antag, NPY Y1 blocker)
